# Measurements reported in ChEMBL document CHEMBL1240426, “Synthesis and biological evaluation of novel hybrid chalcone derivatives as vasorelaxant agents” (Eur J Med Chem, 2010).
# What was measured:
# Aorta [1] = assay: Vasodilatory activity in Sprague-Dawley rat aortic rings with endothelium assessed as inhibition of phenylephrine-induced vasoconstriction; format: functional, tissue-based
# Procedure, shortened: (§1)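 Endothelium-intact aortic rings from male Sprague-Dawley rats (4–6 months, ~250 g) were equilibrated for ≥1 h and then contracted isometrically with phenylephrine. Once tone stabilized (~20 min), compound was added cumulatively at 15–20 min intervals until relaxation reached steady state, with vehicle-only tissues run in parallel. Emax was taken as % of the PE contraction, and EC50 came from nonlinear regression of the concentration-response curve.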
# Aorta [2] = assay: Vasodilatory activity in Sprague-Dawley rat aortic rings with endothelium assessed as inhibition of phenylephrine-induced vasoconstriction relative to phenylephrine; format: functional; procedure, shortened: as §1
Structure (SMILES),EC50 (Aorta [1]),Activity (Aorta [1]),Emax (Aorta [2])
O=C(/C=C/c1ccc2c(c1)OCO2)c1c(OCCO[N+](=O)[O-])cc(OCCO[N+](=O)[O-])cc1OCCO[N+](=O)[O-],8.4 µM,Dose-dependent effect,104%
O=C(/C=C/c1ccc2c(c1)OCO2)c1c(O)cc(O)cc1OCCO[N+](=O)[O-],13.4 µM,Dose-dependent effect,103%
Cc1c(COc2cc(O)cc(O)c2C(=O)/C=C/c2ccc3c(c2)OCO3)no[n+]1[O-],12.1 µM,Dose-dependent effect,95.7%
COC(=O)C1=C(C)NC(C)=C(C(=O)OCCOc2cc(O)ccc2C(=O)/C=C/c2ccc3c(c2)OCO3)C1c1cccc([N+](=O)[O-])c1 (configuration not stated),9.7 µM,Dose-dependent effect,103%
COC(=O)C1=C(C)NC(C)=C(C(=O)OCCOc2cc(O)cc(O)c2C(=O)/C=C/c2ccc3c(c2)OCO3)C1c1cccc([N+](=O)[O-])c1 (configuration not stated),9.3 µM,Dose-dependent effect,98.6%
Cc1c(COc2cc(O)c(C(=O)/C=C/c3ccc4c(c3)OCO4)c(OCCO[N+](=O)[O-])c2)no[n+]1[O-],9.4 µM,Dose-dependent effect,96%

# Further compounds by falling EC50 (Aorta [1]), results first:
EC50 (Aorta [1]),Structure (SMILES),Activity (Aorta [1]),Emax (Aorta [2])
8.9 µM,Cc1no[n+]([O-])c1COc1cc(O)cc(O)c1C(=O)/C=C/c1ccc2c(c1)OCO2,Dose-dependent effect,100%
6.4 µM,COC(=O)C1=C(C)NC(C)=C(C(=O)OCCOc2cc(O)cc(O)c2C(=O)/C=C/c2cccc(Br)c2)C1c1cccc([N+](=O)[O-])c1 (configuration not stated),Dose-dependent effect,102%
2.9 µM,COC(=O)C1=C(C)NC(C)=C(C(=O)OCCOc2cc(O)cc(O)c2C(=O)/C=C/c2ccc(O)cc2)C1c1cccc([N+](=O)[O-])c1 (configuration not stated),Dose-dependent effect,104%
